According to ChEMBL document CHEMBL3856239, “Synthesis and Antiobesity Properties of 6-(4-Chlorophenyl)-3-(4-((3,3-difluoro-1-hydroxycyclobutyl)methoxy)-3-methoxyphenyl)thieno[3,2-d]pyrimidin-4(3H)-one (BMS-814580): A Highly Efficacious Melanin Concentrating Hormone Receptor 1 (MCHR1) Inhibitor” (J Med Chem, 2016):

What was measured:
[1] = Solubility of the compound in phosphate buffer at pH 6.4; assay type: physicochemical
How it was run: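 Solubility of parent compounds and prodrugs measured in 50 mM phosphate buffer, pH 6.4.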

Rattus norvegicus [2] = assay: Antiobesity activity in pair-fed DIO Sprague-Dawley rat model assessed as reduction in body weight at 3 mg/kg, po qd for 28 days relative to vehicle control; assay type: functional; parameters: scale not given: the % may be the effect or the level left
How it was run: (§1)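 Obese male SD rats on diet-induced obesity, 8/group, dosed orally once daily for 28 days with phosphate prodrug (0.03–3 mg/kg parent) in 14% propylene glycol/1% Tween/85% water; rimonabant 10 mg/kg control; pair-fed groups matched to 1 and 3 mg/kg intake; body weight and food measured daily, % change versus vehicle.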

[3] = Protein binding in rat plasma assessed as unbound fraction; assay type: ADME, cell-free
How it was run: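 Plasma protein binding reported as % free drug in rat, DIO rat, dog, cynomolgus monkey, rabbit and human plasma.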

Homo sapiens = species on record: Homo sapiens; assay: Inhibition of sodium channel (unknown origin) at 10 uM and 4 Hz
[4] = Metabolic stability in human liver microsomes assessed as compound remaining at 3 uM measured after 10 min; assay type: ADME; settings: read-out: Stability
How it was run: (§2)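 Test compound at 3.0 µM incubated with liver microsomes for 10 minutes; read-out is percent of parent remaining.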

Rattus norvegicus [5] = assay: Antiobesity activity in pair-fed DIO Sprague-Dawley rat model assessed as reduction in caloric intake at 3 mg/kg, po qd for 28 days relative to vehicle control; assay type: functional; parameters: scale not given: the % may be the effect or the level left; how it was run: as §1
Cytochrome P450 3A4 = Cytochrome P450 3A4 (Homo sapiens, UniProt P08684); assay: Inhibition of CYP3A4 (unknown origin); assay type: ADME
L-type calcium channel = L-type calcium channel (Homo sapiens, UniProt O60840+Q01668+Q13698+Q13936); assay: Inhibition of L-type calcium channel (unknown origin) at 10 uM
How it was run: (§3)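 In vitro ion-channel inhibition measured at 10 µM against hERG, Na (4 Hz) and L-type Ca channels; read-out is percent inhibition.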

[6] = Metabolic stability in mouse liver microsomes assessed as compound remaining at 3 uM measured after 10 min; assay type: ADME; settings: read-out: Stability; how it was run: as §2
[7] = Cardiotoxicity in anesthetized rabbit assessed as effect on mean arterial blood pressure; assay type: toxicity, tissue-based, Oryctolagus cuniculus
How it was run: (§4)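 Anesthetized rabbits given compound to plasma concentrations up to 38 µM; QT and QRS duration, mean arterial blood pressure and heart rate recorded.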

[8] = biological target: Melanin-concentrating hormone receptor 1 (Rattus norvegicus, UniProt P97639); assay: Binding affinity to rat MCHR1
[9] = Half life in rat at 1 mg/kg, iv; assay type: ADME, organism-based; settings: in vivo
How it was run: (§5)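 Rats, dogs and cynomolgus monkeys, n = 3: parent 1 mg/kg i.v. in PEG400:DMAC:water (70:5:25), or phosphate prodrug 10 mg/kg oral in Methocel:Tween80:water (0.5:0.1:99.4); plasma parent compound, Cmax, Tmax, AUC0-∞, half-life, clearance, Vss and bioavailability derived.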

[10] = Cardiotoxicity in anesthetized rabbit assessed as prolongation of QRS intervals up to plasma concentration of 38 uM; assay type: toxicity, Oryctolagus cuniculus; how it was run: as §4
[11] = biological target: Melanin-concentrating hormone receptor 1 (Homo sapiens, UniProt Q99705); assay: Antagonist activity at human MCHR1 expressed in HEK293 cells assessed as inhibition of MCH-stimulated calcium flux measured after 15 mins by FLIPR assay; assay type: functional, cell-based
[12] = Cardiotoxicity in anesthetized rabbit assessed as effect on heart rate; assay type: toxicity, tissue-based, Oryctolagus cuniculus; how it was run: as §4
[13] = Clearance in dog at 1 mg/kg, iv; assay type: ADME, organism-based, Canis lupus familiaris; settings: in vivo; how it was run: as §5
[14] = Clearance rat at 1 mg/kg, iv; assay type: ADME, organism-based; settings: in vivo; how it was run: as §5
hERG (KCNH2) = hERG (KCNH2) (Homo sapiens, UniProt Q12809); assay: Inhibition of human ERG at 10 uM; how it was run: as §3
Cytochrome P450 1A2 = biological target: T1, Cytochrome P450 1A2 (Homo sapiens, UniProt P05177); assay: Inhibition of CYP1A2 (unknown origin); assay type: ADME
T1 sequence (P05177 whole entry): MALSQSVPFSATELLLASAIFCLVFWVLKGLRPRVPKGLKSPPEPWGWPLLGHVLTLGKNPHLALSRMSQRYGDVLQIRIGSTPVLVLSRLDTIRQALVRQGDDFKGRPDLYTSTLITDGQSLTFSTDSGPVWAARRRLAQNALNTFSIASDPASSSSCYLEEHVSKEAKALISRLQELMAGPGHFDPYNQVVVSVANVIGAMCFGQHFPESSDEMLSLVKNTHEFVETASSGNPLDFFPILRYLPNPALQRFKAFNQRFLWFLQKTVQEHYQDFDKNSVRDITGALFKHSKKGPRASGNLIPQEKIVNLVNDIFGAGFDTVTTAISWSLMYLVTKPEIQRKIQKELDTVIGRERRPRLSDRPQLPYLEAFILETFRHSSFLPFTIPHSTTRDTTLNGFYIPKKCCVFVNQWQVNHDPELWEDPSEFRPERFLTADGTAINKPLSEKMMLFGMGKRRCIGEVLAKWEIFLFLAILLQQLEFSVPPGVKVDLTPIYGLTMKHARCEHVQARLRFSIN
How it was run: (§6)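 CYP1A2, 2C8, 2C9, 2C19, 2D6 and 3A4 tested for inhibition, with 40 µM as the top tested limit.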

[15] = Volume of distribution at steady state in dog at 1 mg/kg, iv; assay type: ADME, organism-based, Canis lupus familiaris; settings: in vivo, read-out: Vdss
How it was run: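 Full PK in rat, dog and cynomolgus monkey. Oral arm: phosphate prodrug at 10 mg/kg parent-equivalent in Methocel:Tween80:water (0.5:0.1:99.4). Intravenous arm: parent at 1 mg/kg in PEG400:DMAC:water (70:5:25). n = 3 per species; individual Tmax values reported for dog and monkey.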

Rattus norvegicus [16] = assay: Toxicity in DIO Sprague-Dawley rat assessed as biliary lesion formation at 10 mg/kg, po qd for 4 days; assay type: organism-based; settings: in vivo, 96 h
[17] = AUC in cynomolgus monkey at 1 mg/kg, iv; assay type: ADME, organism-based, Macaca fascicularis; settings: in vivo; how it was run: as §5
[18] = Binding affinity to cynomolgus monkey MCHR1; parameters: species or system Macaca fascicularis
[19] = Clearance in cynomolgus monkey at 1 mg/kg, iv; assay type: ADME, organism-based, Macaca fascicularis; settings: in vivo; how it was run: as §5
[20] = Half life in cynomolgus monkey at 1 mg/kg, iv; assay type: ADME, organism-based, Macaca fascicularis; settings: in vivo; how it was run: as §5
[21] = Cardiotoxicity in anesthetized rabbit assessed as prolongation of QT intervals up to plasma concentration of 38 uM; assay type: toxicity, Oryctolagus cuniculus; how it was run: as §4
Rattus norvegicus [22] = assay: Antiobesity activity in pair-fed DIO Sprague-Dawley rat model assessed as reduction in body weight at 1 mg/kg, po qd for 28 days relative to vehicle control; assay type: functional; parameters: scale not given: the % may be the effect or the level left; how it was run: as §1
Cytochrome P450 2C9 = Cytochrome P450 2C9 (Homo sapiens, UniProt P11712); assay: Inhibition of CYP2C9 (unknown origin); assay type: ADME; how it was run: as §6
[23] = Metabolic stability in rat liver microsomes assessed as compound remaining at 3 uM measured after 10 min; assay type: ADME; settings: read-out: Stability; how it was run: as §2

Sequence of hERG (KCNH2) (Q12809 whole entry): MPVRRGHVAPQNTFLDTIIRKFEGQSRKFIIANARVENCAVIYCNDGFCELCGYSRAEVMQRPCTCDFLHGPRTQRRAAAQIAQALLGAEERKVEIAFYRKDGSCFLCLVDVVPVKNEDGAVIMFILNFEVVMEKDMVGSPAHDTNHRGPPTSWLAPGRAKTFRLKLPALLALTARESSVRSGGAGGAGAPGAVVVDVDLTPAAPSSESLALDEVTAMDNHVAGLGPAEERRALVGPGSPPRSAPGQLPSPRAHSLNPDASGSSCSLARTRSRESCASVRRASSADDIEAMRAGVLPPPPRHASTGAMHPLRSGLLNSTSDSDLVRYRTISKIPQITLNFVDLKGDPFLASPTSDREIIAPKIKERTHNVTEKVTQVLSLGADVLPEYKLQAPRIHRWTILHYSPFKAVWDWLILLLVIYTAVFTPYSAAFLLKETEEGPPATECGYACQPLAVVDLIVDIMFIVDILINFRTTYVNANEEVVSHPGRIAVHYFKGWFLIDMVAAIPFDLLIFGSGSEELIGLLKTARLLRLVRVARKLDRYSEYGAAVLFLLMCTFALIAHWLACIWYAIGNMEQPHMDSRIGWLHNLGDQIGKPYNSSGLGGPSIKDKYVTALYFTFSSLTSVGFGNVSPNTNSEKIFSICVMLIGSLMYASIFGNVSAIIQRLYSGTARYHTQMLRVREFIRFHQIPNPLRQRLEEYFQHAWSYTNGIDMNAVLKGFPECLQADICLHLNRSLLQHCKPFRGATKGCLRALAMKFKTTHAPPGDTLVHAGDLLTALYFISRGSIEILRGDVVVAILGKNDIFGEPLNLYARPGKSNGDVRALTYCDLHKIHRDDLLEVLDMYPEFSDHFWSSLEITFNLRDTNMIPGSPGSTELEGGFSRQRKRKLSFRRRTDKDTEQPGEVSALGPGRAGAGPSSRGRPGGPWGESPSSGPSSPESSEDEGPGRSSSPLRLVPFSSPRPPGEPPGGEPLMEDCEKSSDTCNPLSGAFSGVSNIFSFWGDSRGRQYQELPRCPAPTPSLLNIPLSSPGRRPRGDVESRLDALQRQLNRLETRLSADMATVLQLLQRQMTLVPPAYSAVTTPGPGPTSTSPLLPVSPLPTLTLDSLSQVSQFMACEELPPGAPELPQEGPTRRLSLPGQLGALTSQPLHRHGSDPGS
Sequence of Cytochrome P450 3A4 (P08684 whole entry): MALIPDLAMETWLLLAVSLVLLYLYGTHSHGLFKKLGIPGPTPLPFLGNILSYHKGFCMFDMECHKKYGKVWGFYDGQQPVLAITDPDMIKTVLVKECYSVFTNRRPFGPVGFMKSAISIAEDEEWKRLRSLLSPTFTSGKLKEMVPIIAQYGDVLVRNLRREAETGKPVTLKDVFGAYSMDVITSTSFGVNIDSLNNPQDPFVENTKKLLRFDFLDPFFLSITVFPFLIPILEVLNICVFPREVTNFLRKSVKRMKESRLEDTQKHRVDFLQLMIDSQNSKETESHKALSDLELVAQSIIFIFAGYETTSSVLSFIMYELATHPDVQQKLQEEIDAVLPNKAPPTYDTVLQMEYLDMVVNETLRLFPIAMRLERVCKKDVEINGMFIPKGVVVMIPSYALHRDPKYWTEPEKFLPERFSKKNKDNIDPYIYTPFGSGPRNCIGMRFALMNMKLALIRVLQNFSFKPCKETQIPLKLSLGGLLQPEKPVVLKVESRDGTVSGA
Sequence of Cytochrome P450 2C9 (P11712 whole entry): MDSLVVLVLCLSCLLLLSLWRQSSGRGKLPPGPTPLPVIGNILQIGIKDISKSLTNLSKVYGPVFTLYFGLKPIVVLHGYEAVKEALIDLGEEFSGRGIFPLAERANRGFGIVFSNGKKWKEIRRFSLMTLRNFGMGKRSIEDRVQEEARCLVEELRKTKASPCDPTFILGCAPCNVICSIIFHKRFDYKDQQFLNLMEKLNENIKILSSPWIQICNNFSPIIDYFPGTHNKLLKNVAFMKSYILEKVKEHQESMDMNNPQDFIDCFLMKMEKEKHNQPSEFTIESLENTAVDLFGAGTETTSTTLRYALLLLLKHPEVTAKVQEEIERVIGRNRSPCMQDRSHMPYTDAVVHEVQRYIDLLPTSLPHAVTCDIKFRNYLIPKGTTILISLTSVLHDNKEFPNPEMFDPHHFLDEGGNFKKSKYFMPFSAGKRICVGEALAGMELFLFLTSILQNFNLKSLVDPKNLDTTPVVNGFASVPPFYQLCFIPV
Sequence of Melanin-concentrating hormone receptor 1 (Rattus norvegicus, UniProt P97639) (P97639 whole entry): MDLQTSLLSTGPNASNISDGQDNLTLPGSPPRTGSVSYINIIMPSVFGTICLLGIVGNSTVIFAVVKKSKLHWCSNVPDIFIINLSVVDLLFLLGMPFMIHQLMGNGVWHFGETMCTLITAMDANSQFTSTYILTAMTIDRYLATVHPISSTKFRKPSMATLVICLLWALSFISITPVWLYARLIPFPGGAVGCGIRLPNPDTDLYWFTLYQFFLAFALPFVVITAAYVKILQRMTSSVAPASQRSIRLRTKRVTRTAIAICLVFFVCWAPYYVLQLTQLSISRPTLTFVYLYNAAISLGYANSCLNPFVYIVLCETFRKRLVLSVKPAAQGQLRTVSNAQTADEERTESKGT
Sequence of Melanin-concentrating hormone receptor 1 (Homo sapiens, UniProt Q99705) (Q99705 whole entry): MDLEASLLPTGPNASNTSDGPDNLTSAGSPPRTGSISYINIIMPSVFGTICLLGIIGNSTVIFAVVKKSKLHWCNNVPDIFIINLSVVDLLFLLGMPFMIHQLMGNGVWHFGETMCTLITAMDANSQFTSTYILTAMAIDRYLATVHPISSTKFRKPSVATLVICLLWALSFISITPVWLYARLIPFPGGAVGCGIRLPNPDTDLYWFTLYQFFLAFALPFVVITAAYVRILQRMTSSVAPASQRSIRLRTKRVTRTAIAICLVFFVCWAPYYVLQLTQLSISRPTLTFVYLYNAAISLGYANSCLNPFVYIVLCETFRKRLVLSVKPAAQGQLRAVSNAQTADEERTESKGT

Question: Which results are given for COc1cc(-n2cnc3cc(-c4ccc(Cl)cc4)sc3c2=O)ccc1OCC1(O)CC(F)(F)C1?
Answer: solubility [1]: < 1 µg/mL; Activity (Rattus norvegicus [2]): 4.1%; Fu [3]: 0.2%; inhibition (Homo sapiens): 21%; remaining at 10 min, 3 µM [4]: 90%; Activity (Rattus norvegicus [5]): 14.7%; INH (Cytochrome P450 3A4): > 40 µM; inhibition at 10 µM (L-type calcium channel): 15%; remaining at 10 min, 3 µM [6]: 100%; Activity [7]: Non-Toxic; Ki [8]: 11.5 nM; half-life [9]: > 24 h; Activity [10]: Non-Toxic; Kb [11]: 117 nM; Activity [12]: Non-Toxic; clearance [13]: 6.9 mL/min/kg; clearance [14]: 0.9 mL/min/kg; inhibition at 10 µM (hERG (KCNH2)): 43%; INH (Cytochrome P450 1A2): > 40 µM; Vd [15]: 7.2 L/kg; Activity (Rattus norvegicus [16]): Non-Toxic; AUC [17]: 22.1 µM·h; Ki [18]: 4.9 nM; clearance [19]: 1.7 mL/min/kg; half-life [20]: 37 h; Activity [21]: Non-Toxic; Activity (Rattus norvegicus [22]): 4.2%; INH (Cytochrome P450 2C9): > 40 µM; remaining at 10 min, 3 µM [23]: 95%
